# Measured values gathered from unrelated publications.
# Each line is one published result; the experiments were not run side by side.
Structure (SMILES),species,sample,route,dose,setting,Tmax
Cc1ncc(C)n2nc(/C=C/c3nc(N4CCCC4)cc(N4CCOCC4)n3)nc12,male Sprague-Dawley rat,plasma,oral,0.3 mg/kg,,162 min
CN(C)C(=O)Oc1cc(OC(=O)N(C)C)cc(-c2cc3ccc(O)cc3o2)c1,male rat,plasma,oral,5 mg/kg,,94.8 min
CCCCCCCC(=O)N[C@@H](CCCCN)C(=O)N[C@@H](CCCCN)C(=O)N[C@@H](C)C(=O)N[C@@H](CC(C)C)C(=O)N[C@@H](CCCCN)C(=O)N[C@@H](CC(C)C)C(=O)N[C@@H](C)C(=O)N[C@@H](CCCCN)C(=O)N[C@@H](CCCCN)C(=O)N1CCC[C@H]1C(=O)N[C@@H](CC(C)C)C(=O)N[C@@H](CCCCN)C(=O)N[C@@H](CC(C)C)C(=O)N[C@@H](CC(C)C)C(=O)N[C@@H](CCCCN)C(N)=O,male Sprague-Dawley rat,blood,intravenous,3 mg/kg,infusion,40.2 min
CC(C)(C)[C@H](NC(=O)[C@H](CCONC(=N)N)NC(=O)Cc1ccc(CNC(=N)N)cc1)C(=O)N[C@@H](CCONC(=N)N)C(=O)NCc1ccc(C(=N)N)cc1,male Sprague-Dawley rat,plasma,intraperitoneal,2.5 mg/kg,,30 min
COc1ccc2c3c1O[C@H]1C[C@@H](OC(=O)c4ccccc4)C=C[C@@]31CCN(C)C2,rat,brain,intravenous,5 mg/kg,,4.8 min
Cl.Cl.O=C(CCN1CCCCC1)c1ccc(-c2ccc(C(=O)CCN3CCCCC3)cc2)cc1,Sprague-Dawley rat,plasma,intravenous,5 mg/kg,,1.8 min
COC(=O)C(NC(=O)c1cn(CCCCCF)c2ccccc12)C(C)(C)C (centres unmarked),male Sprague-Dawley rat,plasma,subcutaneous,50 µg/kg,,42.5 min
O=C(Nc1cccnn1)N1CCN([C@@H]2CCOc3cc(C(F)(F)F)ccc32)CC1,male Sprague-Dawley rat,plasma,oral,1 mg/kg,,40.2 min
